Laboratory results published in ChEMBL document CHEMBL4725354 (J Med Chem, 2020).

Tested on: MDCK-II
Test: Cytotoxicity against MDCK2 cells assessed as reduction in cell viability at 10 uM after 72 hrs by MTT assay
Type: cell-based, Canis lupus familiaris
Conditions: dog
Outline: (§1)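 Single-concentration screen at 10 µM in MDCK II BCRP and parental MDCK II cells. MTT assay, 72 h at 37 °C, 5% CO2. Viability referenced to culture medium (100%) and 10% DMSO (0%). Mean ± SEM of at least three independent experiments with duplicates.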

With Cc1cc(Nc2cccc(F)c2)nc(-c2ccccc2)n1 the Activity was “Non-Toxic”.
In the case of Cc1cc(Nc2cccc(CO)c2)nc(-c2ccccc2)n1, the Activity is reported as “Non-Toxic”.
In the case of Cc1cc(Nc2ccc(C#N)c(C(F)(F)F)c2)nc(-c2ccccc2)n1, the Activity is reported as “Toxic”.
For Cc1cc(Nc2ccc([N+](=O)[O-])c(Cl)c2)nc(-c2ccccc2)n1, the Activity was “Non-Toxic”.
For Cc1cc(Nc2ccc([N+](=O)[O-])cc2)nc(-c2ccccc2)n1, the Activity was “Non-Toxic”.

Tested on: not listed separately
Test: Growth inhibition of MDCK2 cells over expressing human ABCG2 after 72 hrs by MTT assay
Type: ADME, cell-based, Canis lupus familiaris, MDCK-II
Conditions: dog, MDCK2 cells overexpressing human ABCG2
Outline: (§2)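 MTT viability assay. Compound dilutions in culture medium (3.2 to 1000 µM as prepared). About 2,000 cells per well, 72 h at 37 °C, 5% CO2. Culture medium set as 100% and 10% DMSO as 0% viability. MTT added for 1 h, formazan dissolved in DMSO, absorbance read at 570 nm with 690 nm background. GI50 from nonlinear regression of absorbance vs log concentration; at least three independent experiments, duplicates, mean ± SEM.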

Point of comparison: Cc1cc(Nc2ccc(C#N)c(C(F)(F)F)c2)nc(-c2ccccc2)n1, GI50 at 72 h 9570 nM. Against it:
- Cc1cc(Nc2ccc([N+](=O)[O-])cc2)nc(-c2ccccc2)n1 — 1.8-fold higher, 17000 nM

Target: ATP-dependent translocase ABCB1 (Homo sapiens, UniProt P08183)
Test: Inhibition of human ABCB1 expressed in A2780/ADR cells preincubated for 30 mins followed by calcein AM addition and measured every 60 secs for 60 mins by fluorescence assay
Type: cell-based
Conditions: not given
Outline: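 ABCB1 in A2780/ADR cells (kept resistant by one passage in 1 µM doxorubicin every 10 passages). 30,000 cells per well in Krebs-HEPES buffer, preincubated 30 min at 37 °C with inhibitor. Calcein AM added from a 3.125 µM solution. Fluorescence (ex 485, em 520 nm) read every 60 s for 60 min. Initial linear slopes vs log concentration fitted to give IC50.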

ATP-dependent translocase ABCB1, sequence (P08183 whole entry): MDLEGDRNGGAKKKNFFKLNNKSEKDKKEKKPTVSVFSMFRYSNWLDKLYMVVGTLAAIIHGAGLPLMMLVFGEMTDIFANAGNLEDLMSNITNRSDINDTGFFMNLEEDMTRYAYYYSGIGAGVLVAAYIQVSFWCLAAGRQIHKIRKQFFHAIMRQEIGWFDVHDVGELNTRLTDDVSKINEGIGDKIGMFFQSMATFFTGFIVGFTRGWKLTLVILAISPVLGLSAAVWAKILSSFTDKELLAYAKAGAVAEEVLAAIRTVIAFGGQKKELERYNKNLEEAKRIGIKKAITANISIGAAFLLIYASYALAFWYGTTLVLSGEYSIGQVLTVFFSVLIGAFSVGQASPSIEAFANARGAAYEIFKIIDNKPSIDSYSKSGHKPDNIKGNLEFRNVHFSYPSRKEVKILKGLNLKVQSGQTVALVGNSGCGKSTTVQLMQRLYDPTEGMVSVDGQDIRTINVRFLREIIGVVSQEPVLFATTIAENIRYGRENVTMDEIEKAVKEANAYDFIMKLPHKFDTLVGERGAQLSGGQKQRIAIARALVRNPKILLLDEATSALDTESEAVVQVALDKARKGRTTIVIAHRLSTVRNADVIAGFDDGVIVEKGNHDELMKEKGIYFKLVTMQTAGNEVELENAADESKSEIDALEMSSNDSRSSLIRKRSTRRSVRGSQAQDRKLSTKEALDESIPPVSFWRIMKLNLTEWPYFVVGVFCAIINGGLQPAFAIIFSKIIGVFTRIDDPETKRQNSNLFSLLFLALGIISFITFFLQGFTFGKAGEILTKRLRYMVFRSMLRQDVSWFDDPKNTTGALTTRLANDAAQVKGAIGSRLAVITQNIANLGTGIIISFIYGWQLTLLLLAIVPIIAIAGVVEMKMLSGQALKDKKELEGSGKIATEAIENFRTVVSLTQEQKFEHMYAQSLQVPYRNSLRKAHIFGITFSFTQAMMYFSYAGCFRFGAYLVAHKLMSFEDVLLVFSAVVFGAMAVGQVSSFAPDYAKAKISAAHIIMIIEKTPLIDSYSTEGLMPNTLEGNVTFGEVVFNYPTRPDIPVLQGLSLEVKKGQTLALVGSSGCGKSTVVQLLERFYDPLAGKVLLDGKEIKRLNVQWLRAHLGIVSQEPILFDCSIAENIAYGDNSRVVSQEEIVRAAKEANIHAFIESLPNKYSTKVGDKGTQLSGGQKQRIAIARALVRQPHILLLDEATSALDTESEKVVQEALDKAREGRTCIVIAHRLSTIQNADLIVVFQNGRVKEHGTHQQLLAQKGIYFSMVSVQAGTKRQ

Cc1cc(Nc2ccc([N+](=O)[O-])cc2)nc(-c2ccccc2)n1 gave an IC50 of 11200 nM.

Tested on: MDCK-II
Test: Cytotoxicity against MDCK2 cells over expressing human ABCG2 at 10 uM assessed as reduction in cell viability after 72 hrs by MTT assay
Type: ADME, cell-based, Canis lupus familiaris
Conditions: dog
Outline: as §1

For Cc1cc(Nc2cccc(F)c2)nc(-c2ccccc2)n1, the Activity was “Non-Toxic”.
In the case of Cc1cc(Nc2cccc(CO)c2)nc(-c2ccccc2)n1, the Activity is reported as “Non-Toxic”.
With Cc1cc(Nc2ccc(C#N)c(C(F)(F)F)c2)nc(-c2ccccc2)n1 the Activity was “Toxic”.
For Cc1cc(Nc2ccc([N+](=O)[O-])c(Cl)c2)nc(-c2ccccc2)n1, the Activity was “Non-Toxic”.
For Cc1cc(Nc2ccc([N+](=O)[O-])cc2)nc(-c2ccccc2)n1, the Activity was “Non-Toxic”.

Tested on: not listed separately
Test: Growth inhibition of MDCK2 cells after 72 hrs by MTT assay
Type: cell-based, Canis lupus familiaris, MDCK-II
Conditions: dog
Outline: as §2

Point of comparison: Cc1cc(Nc2ccc([N+](=O)[O-])cc2)nc(-c2ccccc2)n1, GI50 at 72 h 16700 nM. Against it:
- Cc1cc(Nc2ccc(C#N)c(C(F)(F)F)c2)nc(-c2ccccc2)n1 — 1.7-fold lower, 9890 nM

Target: T1, ABCG2 (Homo sapiens, UniProt Q9UNQ0)
T1 sequence (Q9UNQ0 whole entry): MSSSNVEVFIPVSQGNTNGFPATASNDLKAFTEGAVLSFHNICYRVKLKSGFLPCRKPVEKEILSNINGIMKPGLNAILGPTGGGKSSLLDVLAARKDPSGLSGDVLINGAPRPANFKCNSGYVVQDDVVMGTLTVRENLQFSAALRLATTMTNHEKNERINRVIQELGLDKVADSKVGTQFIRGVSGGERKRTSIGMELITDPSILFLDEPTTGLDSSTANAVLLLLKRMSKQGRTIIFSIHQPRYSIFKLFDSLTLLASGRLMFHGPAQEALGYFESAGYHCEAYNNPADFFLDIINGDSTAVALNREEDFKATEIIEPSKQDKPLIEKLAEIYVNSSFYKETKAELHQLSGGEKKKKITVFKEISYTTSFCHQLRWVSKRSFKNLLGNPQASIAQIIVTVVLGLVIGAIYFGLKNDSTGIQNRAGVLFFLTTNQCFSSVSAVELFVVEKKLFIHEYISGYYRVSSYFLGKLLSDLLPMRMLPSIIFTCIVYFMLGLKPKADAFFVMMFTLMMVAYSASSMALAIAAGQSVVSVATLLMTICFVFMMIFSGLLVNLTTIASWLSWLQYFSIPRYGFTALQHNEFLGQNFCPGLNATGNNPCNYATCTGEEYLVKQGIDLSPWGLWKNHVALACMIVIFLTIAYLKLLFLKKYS
Test: Inhibition of human ABCG2 expressed in MDCK2 cells co-expressing GFP preincubated for 15 mins followed by pheophorbideA addition and measured after 2 hrs by flow cytometric analysis relative to control
Type: cell-based, MDCK-II
Conditions: probe pheophorbide A, read-out: Imax

Point of comparison: Cc1cc(Nc2ccc([N+](=O)[O-])c(Cl)c2)nc(-c2ccccc2)n1, Emax at 2 h 86%. Against it:
- Cc1cc(Nc2cccc(F)c2)nc(-c2ccccc2)n1 — higher, 100%
- Cc1cc(Nc2cccc(CO)c2)nc(-c2ccccc2)n1 — higher, 100%
- Cc1cc(Nc2ccc(C#N)c(C(F)(F)F)c2)nc(-c2ccccc2)n1 — higher, 92%
- Cc1cc(Nc2ccc([N+](=O)[O-])cc2)nc(-c2ccccc2)n1 — lower, 67%

Tested on: ABCG2
Test: Therapeutic ratio of GI50 for Growth inhibition of MDCK2 cells over expressing human ABCG2 to IC50 for inhibition of human ABCG2 expressed in MDCK2 cells co-expressing GFP preincubated for 15 mins followed by pheophorbideA addition and measured after 2 hrs by flow cytometric analysis
Type: toxicity, cell-based
Conditions: dog, MDCK2 cells overexpressing human ABCG2, probe pheophorbide A; read-out: TI

Point of comparison: Cc1cc(Nc2ccc(C#N)c(C(F)(F)F)c2)nc(-c2ccccc2)n1, selectivity ratio at 2 h 25. Against it:
- Cc1cc(Nc2ccc([N+](=O)[O-])cc2)nc(-c2ccccc2)n1 — higher, 111

Target: T1, ABCG2
Test: Inhibition of human ABCG2 expressed in MDCK2 cells co-expressing GFP preincubated for 30 mins followed by Hoechst 33342 addition and measured every 60 sec for 120 mins by fluorescence assay relative to control
Type: cell-based, MDCK-II
Conditions: probe Hoechst 33342, read-out: Imax
Outline: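 MDCK II cells transfected with human ABCG2 cDNA C-terminally fused to GFP. Steady-state means vs log concentration fitted by 3- or 4-parameter logistic to give IC50.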

Point of comparison: Cc1cc(Nc2ccc([N+](=O)[O-])c(Cl)c2)nc(-c2ccccc2)n1, Emax at 2 h 76%. Against it:
- Cc1cc(Nc2cccc(F)c2)nc(-c2ccccc2)n1 — higher, 100%
- Cc1cc(Nc2cccc(CO)c2)nc(-c2ccccc2)n1 — higher, 100%
- Cc1cc(Nc2ccc(C#N)c(C(F)(F)F)c2)nc(-c2ccccc2)n1 — higher, 114%
- Cc1cc(Nc2ccc([N+](=O)[O-])cc2)nc(-c2ccccc2)n1 — higher, 79%

Target: T2, Broad substrate specificity ATP-binding cassette transporter ABCG2 (Homo sapiens, UniProt Q9UNQ0)
T2 sequence (Q9UNQ0 whole entry): T1 sequence (Q9UNQ0 whole entry)
Test: Inhibition of human ABCG2 expressed in MDCK2 cells co-expressing GFP preincubated for 15 mins followed by pheophorbideA addition and measured after 2 hrs by flow cytometric analysis
Type: cell-based, MDCK-II
Conditions: not given
Outline: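 Pheophorbide A added to 0.5 µM final and incubated 2 h. Read by flow cytometry (ex 488, em 695/50 nm); GFP expression checked at 525/30 nm. IC50 from 3- or 4-parameter logistic fit.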

Point of comparison: Cc1cc(Nc2ccc([N+](=O)[O-])c(Cl)c2)nc(-c2ccccc2)n1, IC50 228 nM. Against it:
- Cc1cc(Nc2cccc(F)c2)nc(-c2ccccc2)n1 — 3.4-fold higher, 776 nM
- Cc1cc(Nc2cccc(CO)c2)nc(-c2ccccc2)n1 — 11-fold higher, 2520 nM
- Cc1cc(Nc2ccc(C#N)c(C(F)(F)F)c2)nc(-c2ccccc2)n1 — 1.7-fold higher, 385 nM
- Cc1cc(Nc2ccc([N+](=O)[O-])cc2)nc(-c2ccccc2)n1 — within 1.5-fold, 156 nM

Tested on: ABCG2
Test: Therapeutic ratio of GI50 for Growth inhibition of MDCK2 cells over expressing human ABCG2 to IC50 for inhibition of human ABCG2 expressed in MDCK2 cells co-expressing GFP preincubated for 30 mins followed by Hoechst 33342 addition and measured every 60 sec for 120 mins by fluorescence assay
Type: toxicity, cell-based
Conditions: dog, MDCK2 cells overexpressing human ABCG2, probe Hoechst 33342; read-out: TI

Point of comparison: Cc1cc(Nc2ccc(C#N)c(C(F)(F)F)c2)nc(-c2ccccc2)n1, selectivity ratio 139. Against it:
- Cc1cc(Nc2ccc([N+](=O)[O-])cc2)nc(-c2ccccc2)n1 — higher, 327

Target: T2, Broad substrate specificity ATP-binding cassette transporter ABCG2
Test: Inhibition of human ABCG2 expressed in MDCK2 cells co-expressing GFP preincubated for 30 mins followed by Hoechst 33342 addition and measured every 60 sec for 120 mins by fluorescence assay
Type: cell-based, MDCK-II
Conditions: not given
Outline: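 MDCK II cells transfected with human ABCG2 cDNA C-terminally fused to GFP. Hoechst 33342 added at 1 µM final. Fluorescence (ex 355, em 460 nm) read every 60 s for 120 min. Steady-state means vs log concentration fitted by 3- or 4-parameter logistic to give IC50.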

Point of comparison: Cc1cc(Nc2ccc([N+](=O)[O-])cc2)nc(-c2ccccc2)n1, IC50 52.2 nM. Against it:
- Cc1cc(Nc2cccc(F)c2)nc(-c2ccccc2)n1 — 21-fold higher, 1110 nM
- Cc1cc(Nc2cccc(CO)c2)nc(-c2ccccc2)n1 — 81-fold higher, 4220 nM
- Cc1cc(Nc2ccc(C#N)c(C(F)(F)F)c2)nc(-c2ccccc2)n1 — within 1.5-fold, 69.3 nM
- Cc1cc(Nc2ccc([N+](=O)[O-])c(Cl)c2)nc(-c2ccccc2)n1 — within 1.5-fold, 58.9 nM
